{
  "source": "ChEMBL document CHEMBL4145671",
  "about": "“Development of Kinase-Selective, Harmine-Based DYRK1A Inhibitors that Induce Pancreatic Human β-Cell Proliferation” (J Med Chem, 2018)",
  "key": {"Pancreatic islet [1]": {"tested_on": "Pancreatic islet", "assay": "Induction of beta-cell proliferation in human pancreatic islets at 10 uM incubated for 96 hrs by Ki67 and insulin immunolabelling method", "assay_type": "functional, cell-based", "procedure,_shortened": "(§1)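 Human islets from the NIH/NIDDK IIDP dispersed onto coverslips with Accutase, then treated with compound or vehicle (0.1% DMSO) in RPMI1640 complete medium for 96 h. Cells fixed, stained for insulin and Ki67, imaged; Ki67/insulin double-positive and total insulin-positive cells counted. Islets from 3 to 5 adult donors, at least 1000 beta cells counted per donor; n = 4–5, SEM.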"}, "Pancreatic islet [2]": {"tested_on": "Pancreatic islet", "assay": "Induction of beta-cell proliferation in human pancreatic islets at 30 uM incubated for 96 hrs by Ki67 and insulin immunolabelling method", "assay_type": "functional, cell-based", "procedure,_shortened": "as §1"}, "Pancreatic islet [3]": {"tested_on": "Pancreatic islet", "assay": "Induction of beta-cell proliferation in human pancreatic islets incubated for 96 hrs by Ki67 and insulin immunolabelling method", "assay_type": "functional, cell-based", "procedure,_shortened": "as §1"}, "[4]": {"assay": "Toxicity in human pancreatic islets at 30 uM", "assay_type": "cell-based", "conditions": "pancreatic islet"}, "[5]": {"molecular_target": "Dual specificity tyrosine-phosphorylation-regulated kinase 1A (Rattus norvegicus) (UniProt Q63470)", "assay": "Inhibition of DYRK1A in rat R7T1 cells expressing expressing NFAT2-GFP assessed as induction of NFAT2-GFP nuclear translocation at 10 uM incubated for 24 hrs by", "assay_type": "cell-based", "procedure,_shortened": "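Immortalized R7T1 rat beta cells infected with adenovirus expressing NFAT2-GFP for 48 h, then exposed to compound at 10 μM for a further 24 h. Cells imaged and NFAT2-GFP nuclear translocation scored as nuclear frequency, at least 1000 cells counted; n = 3, SEM.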"}, "[6]": {"molecular_target": "Cyclin-dependent kinase 8 (Homo sapiens) (UniProt P49336)", "sequence (P49336 whole entry)": "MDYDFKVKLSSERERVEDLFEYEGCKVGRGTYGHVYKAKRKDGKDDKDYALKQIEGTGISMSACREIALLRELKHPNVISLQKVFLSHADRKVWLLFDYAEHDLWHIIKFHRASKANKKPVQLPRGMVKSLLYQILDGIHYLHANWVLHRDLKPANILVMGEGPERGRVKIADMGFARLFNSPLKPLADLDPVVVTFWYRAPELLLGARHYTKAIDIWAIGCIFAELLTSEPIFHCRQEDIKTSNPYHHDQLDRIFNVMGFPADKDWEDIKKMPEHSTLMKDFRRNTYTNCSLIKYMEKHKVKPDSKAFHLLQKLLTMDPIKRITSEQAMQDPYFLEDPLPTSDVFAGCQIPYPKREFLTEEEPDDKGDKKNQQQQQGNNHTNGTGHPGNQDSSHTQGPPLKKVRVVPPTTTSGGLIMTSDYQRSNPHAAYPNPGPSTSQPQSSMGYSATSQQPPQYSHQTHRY", "assay": "Inhibition of human CDK8 expressed in bacterial expression system assessed as remaining enzyme activity at 10 uM by kinome scan assay"}, "[7]": {"molecular_target": "Cyclin-dependent kinase 19 (Homo sapiens) (UniProt Q9BWU1)", "sequence (Q9BWU1 whole entry)": "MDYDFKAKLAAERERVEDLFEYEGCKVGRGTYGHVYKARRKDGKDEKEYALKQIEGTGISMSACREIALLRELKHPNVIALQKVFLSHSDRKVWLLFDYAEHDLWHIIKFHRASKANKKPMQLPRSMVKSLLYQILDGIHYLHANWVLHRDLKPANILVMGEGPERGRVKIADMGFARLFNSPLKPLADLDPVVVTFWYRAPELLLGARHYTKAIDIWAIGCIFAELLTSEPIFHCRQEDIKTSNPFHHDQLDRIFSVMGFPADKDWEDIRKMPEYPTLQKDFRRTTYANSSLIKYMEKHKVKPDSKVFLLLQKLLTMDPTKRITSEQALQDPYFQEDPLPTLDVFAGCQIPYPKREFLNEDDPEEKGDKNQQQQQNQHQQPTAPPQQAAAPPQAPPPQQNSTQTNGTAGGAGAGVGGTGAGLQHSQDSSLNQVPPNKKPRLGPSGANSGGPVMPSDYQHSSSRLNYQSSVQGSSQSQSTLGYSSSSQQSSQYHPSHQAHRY", "assay": "Inhibition of human CDK11 expressed in bacterial expression system assessed as remaining enzyme activity at 10 uM by kinome scan assay"}, "[8]": {"molecular_target": "Cyclin-dependent kinase 7 (Homo sapiens) (UniProt P50613)", "assay": "Inhibition of human CDK7 expressed in mammalian expression system assessed as remaining enzyme activity at 10 uM by kinome scan assay"}, "[9]": {"molecular_target": "Cyclin-dependent kinase-like 5 (Homo sapiens) (UniProt O76039)", "sequence (O76039 whole entry)": "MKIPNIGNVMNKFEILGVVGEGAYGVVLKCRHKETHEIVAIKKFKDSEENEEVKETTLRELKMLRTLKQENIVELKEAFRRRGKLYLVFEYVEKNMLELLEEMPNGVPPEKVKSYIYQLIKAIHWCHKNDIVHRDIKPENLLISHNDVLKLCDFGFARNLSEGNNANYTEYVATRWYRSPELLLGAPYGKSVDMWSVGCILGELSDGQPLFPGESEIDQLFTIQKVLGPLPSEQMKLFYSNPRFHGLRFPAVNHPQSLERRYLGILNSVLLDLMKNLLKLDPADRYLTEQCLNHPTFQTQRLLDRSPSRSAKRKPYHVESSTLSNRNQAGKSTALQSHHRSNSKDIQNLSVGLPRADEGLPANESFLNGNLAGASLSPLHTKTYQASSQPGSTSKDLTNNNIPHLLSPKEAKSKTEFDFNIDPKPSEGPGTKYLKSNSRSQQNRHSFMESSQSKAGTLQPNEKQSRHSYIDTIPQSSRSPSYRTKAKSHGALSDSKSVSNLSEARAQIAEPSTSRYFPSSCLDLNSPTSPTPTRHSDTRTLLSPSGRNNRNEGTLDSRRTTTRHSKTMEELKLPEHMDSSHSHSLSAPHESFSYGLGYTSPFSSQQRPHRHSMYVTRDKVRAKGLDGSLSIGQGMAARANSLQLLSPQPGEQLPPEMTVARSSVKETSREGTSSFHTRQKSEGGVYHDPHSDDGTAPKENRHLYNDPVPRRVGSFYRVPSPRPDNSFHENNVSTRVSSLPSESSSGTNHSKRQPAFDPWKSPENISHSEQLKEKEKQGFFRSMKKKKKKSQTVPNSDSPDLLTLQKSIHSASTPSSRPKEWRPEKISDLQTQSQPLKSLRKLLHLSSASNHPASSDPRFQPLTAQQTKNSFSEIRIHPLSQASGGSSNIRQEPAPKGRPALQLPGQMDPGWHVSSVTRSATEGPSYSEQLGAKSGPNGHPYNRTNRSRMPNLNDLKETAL", "assay": "Inhibition of human CDKL5 expressed in mammalian expression system assessed as remaining enzyme activity at 10 uM by kinome scan assay"}, "[10]": {"molecular_target": "Citron Rho-interacting kinase (Homo sapiens) (UniProt O14578)", "assay": "Inhibition of human CIT expressed in bacterial expression system assessed as remaining enzyme activity at 10 uM by kinome scan assay"}, "[11]": {"molecular_target": "Casein kinase I isoform alpha (Homo sapiens) (UniProt P48729)", "assay": "Inhibition of human CSNK1A1 expressed in mammalian expression system assessed as remaining enzyme activity at 10 uM by kinome scan assay"}, "[12]": {"molecular_target": "Casein kinase I isoform gamma-2 (Homo sapiens) (UniProt P78368)", "sequence (P78368 whole entry, looked up, canonical isoform)": "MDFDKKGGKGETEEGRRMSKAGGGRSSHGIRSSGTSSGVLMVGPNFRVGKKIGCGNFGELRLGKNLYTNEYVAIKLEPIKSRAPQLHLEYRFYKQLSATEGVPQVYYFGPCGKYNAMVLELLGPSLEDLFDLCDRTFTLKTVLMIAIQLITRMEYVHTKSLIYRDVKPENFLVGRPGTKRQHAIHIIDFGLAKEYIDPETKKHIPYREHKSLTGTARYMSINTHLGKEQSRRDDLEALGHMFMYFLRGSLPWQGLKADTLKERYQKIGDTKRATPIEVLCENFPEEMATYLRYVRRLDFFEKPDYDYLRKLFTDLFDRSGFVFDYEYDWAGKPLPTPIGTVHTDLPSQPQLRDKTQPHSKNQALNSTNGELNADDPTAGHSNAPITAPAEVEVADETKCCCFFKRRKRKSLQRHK", "assay": "Inhibition of human CSNK1G2 expressed in bacterial expression system assessed as remaining enzyme activity at 10 uM by kinome scan assay"}, "[13]": {"molecular_target": "Casein kinase II subunit alpha (Homo sapiens) (UniProt P68400)", "assay": "Inhibition of human CSNK2A1 expressed in mammalian expression system assessed as remaining enzyme activity at 10 uM by kinome scan assay"}, "[14]": {"molecular_target": "Casein kinase II subunit alpha' (Homo sapiens) (UniProt P19784)", "sequence (P19784 whole entry, looked up)": "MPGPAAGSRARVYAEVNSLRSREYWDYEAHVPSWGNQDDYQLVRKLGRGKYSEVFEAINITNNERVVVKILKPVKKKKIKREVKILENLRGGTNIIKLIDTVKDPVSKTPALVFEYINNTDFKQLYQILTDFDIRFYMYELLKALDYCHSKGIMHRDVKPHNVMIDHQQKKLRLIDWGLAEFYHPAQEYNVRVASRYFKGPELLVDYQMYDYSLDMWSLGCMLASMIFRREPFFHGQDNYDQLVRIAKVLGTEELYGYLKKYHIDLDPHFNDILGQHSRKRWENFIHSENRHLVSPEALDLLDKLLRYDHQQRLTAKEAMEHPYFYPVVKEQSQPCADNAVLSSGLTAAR", "assay": "Inhibition of human CSNK2A2 expressed in mammalian expression system assessed as remaining enzyme activity at 10 uM by kinome scan assay"}, "[15]": {"molecular_target": "Death-associated protein kinase 1 (Homo sapiens) (UniProt P53355)", "assay": "Inhibition of human DAPK1 expressed in bacterial expression system assessed as remaining enzyme activity at 10 uM by kinome scan assay"}, "[16]": {"molecular_target": "Death-associated protein kinase 2 (Homo sapiens) (UniProt Q9UIK4)", "sequence (Q9UIK4 whole entry, looked up)": "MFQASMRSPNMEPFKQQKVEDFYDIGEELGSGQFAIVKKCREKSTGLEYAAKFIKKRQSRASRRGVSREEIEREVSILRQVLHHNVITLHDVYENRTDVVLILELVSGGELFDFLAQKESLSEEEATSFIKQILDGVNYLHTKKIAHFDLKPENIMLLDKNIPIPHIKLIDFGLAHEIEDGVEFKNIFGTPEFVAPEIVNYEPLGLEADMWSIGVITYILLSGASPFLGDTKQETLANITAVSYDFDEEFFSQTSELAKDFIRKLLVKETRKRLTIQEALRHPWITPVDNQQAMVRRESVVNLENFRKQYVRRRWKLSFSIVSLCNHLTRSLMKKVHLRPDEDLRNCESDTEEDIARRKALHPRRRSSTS", "assay": "Inhibition of human DAPK2 expressed in bacterial expression system assessed as remaining enzyme activity at 10 uM by kinome scan assay"}, "[17]": {"molecular_target": "Death-associated protein kinase 3 (Homo sapiens) (UniProt O43293)", "assay": "Inhibition of human DAPK3 expressed in bacterial expression system assessed as remaining enzyme activity at 10 uM by kinome scan assay"}, "[18]": {"molecular_target": "Serine/threonine-protein kinase 17B (Homo sapiens) (UniProt O94768)", "assay": "Inhibition of human DRAK2 expressed in bacterial expression system assessed as remaining enzyme activity at 10 uM by kinome scan assay"}, "[19]": {"molecular_target": "Dual specificity tyrosine-phosphorylation-regulated kinase 1B (Homo sapiens) (UniProt Q9Y463)", "assay": "Inhibition of human DYRK1B expressed in bacterial expression system assessed as remaining enzyme activity at 10 uM by kinome scan assay"}, "[20]": {"molecular_target": "Homeodomain-interacting protein kinase 1 (Homo sapiens) (UniProt Q86Z02)", "assay": "Inhibition of human HIPK1 expressed in mammalian expression system assessed as remaining enzyme activity at 10 uM by kinome scan assay"}, "[21]": {"molecular_target": "Homeodomain-interacting protein kinase 2 (Homo sapiens) (UniProt Q9H2X6)", "assay": "Inhibition of human HIPK2 expressed in mammalian expression system assessed as remaining enzyme activity at 10 uM by kinome scan assay"}, "[22]": {"molecular_target": "Homeodomain-interacting protein kinase 3 (Homo sapiens) (UniProt Q9H422)", "assay": "Inhibition of human HIPK3 expressed in mammalian expression system assessed as remaining enzyme activity at 10 uM by kinome scan assay"}, "[23]": {"molecular_target": "Interleukin-1 receptor-associated kinase 1 (Homo sapiens) (UniProt P51617)", "sequence (P51617 whole entry, looked up)": "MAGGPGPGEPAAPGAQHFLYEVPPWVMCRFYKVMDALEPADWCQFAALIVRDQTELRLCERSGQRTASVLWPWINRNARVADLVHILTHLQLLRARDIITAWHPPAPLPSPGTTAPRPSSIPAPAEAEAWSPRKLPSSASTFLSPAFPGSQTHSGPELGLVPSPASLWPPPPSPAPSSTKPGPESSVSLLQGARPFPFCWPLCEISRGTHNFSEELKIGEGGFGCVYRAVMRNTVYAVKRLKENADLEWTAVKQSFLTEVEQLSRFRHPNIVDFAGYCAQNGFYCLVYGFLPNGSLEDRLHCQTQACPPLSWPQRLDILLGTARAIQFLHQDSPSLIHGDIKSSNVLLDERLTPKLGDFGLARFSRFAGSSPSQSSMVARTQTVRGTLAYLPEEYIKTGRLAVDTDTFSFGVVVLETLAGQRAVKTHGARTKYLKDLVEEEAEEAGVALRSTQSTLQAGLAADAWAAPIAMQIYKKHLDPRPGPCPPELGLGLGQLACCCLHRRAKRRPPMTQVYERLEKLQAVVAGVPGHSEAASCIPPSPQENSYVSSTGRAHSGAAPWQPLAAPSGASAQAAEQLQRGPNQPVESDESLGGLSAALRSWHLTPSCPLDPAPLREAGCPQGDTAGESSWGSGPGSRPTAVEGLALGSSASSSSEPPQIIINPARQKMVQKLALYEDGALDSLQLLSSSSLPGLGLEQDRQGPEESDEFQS", "assay": "Inhibition of human IRAK1 expressed in mammalian expression system assessed as remaining enzyme activity at 10 uM by kinome scan assay"}, "[24]": {"molecular_target": "Interleukin-1 receptor-associated kinase 3 (Homo sapiens) (UniProt Q9Y616)", "sequence (Q9Y616 whole entry)": "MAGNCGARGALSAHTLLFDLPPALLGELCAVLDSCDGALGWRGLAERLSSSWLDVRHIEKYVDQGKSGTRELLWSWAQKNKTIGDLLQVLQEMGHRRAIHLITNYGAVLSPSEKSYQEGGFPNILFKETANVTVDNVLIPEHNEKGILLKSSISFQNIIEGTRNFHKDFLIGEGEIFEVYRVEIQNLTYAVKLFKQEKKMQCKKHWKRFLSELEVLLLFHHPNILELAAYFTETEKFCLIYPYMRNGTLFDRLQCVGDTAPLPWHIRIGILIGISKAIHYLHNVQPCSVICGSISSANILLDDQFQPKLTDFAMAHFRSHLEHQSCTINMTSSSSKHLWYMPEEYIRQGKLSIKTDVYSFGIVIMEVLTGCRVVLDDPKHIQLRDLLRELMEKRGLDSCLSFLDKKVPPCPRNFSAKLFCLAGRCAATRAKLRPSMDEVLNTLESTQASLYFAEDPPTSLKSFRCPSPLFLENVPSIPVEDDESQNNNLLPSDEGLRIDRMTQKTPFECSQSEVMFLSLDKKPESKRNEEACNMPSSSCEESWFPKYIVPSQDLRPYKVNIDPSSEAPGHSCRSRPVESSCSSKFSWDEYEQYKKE", "assay": "Inhibition of human IRAK3 expressed in bacterial expression system assessed as remaining enzyme activity at 10 uM by kinome scan assay"}, "[25]": {"molecular_target": "Phosphatidylinositol 4-kinase beta (Homo sapiens) (UniProt Q9UBF8)", "assay": "Inhibition of human PIK4CB expressed in mammalian expression system assessed as remaining enzyme activity at 10 uM by kinome scan assay"}, "[26]": {"molecular_target": "Serine/threonine-protein kinase pim-1 (Homo sapiens) (UniProt P11309)", "assay": "Inhibition of human PIM1 expressed in bacterial expression system assessed as remaining enzyme activity at 10 uM by kinome scan assay"}, "[27]": {"molecular_target": "Serine/threonine-protein kinase pim-2 (Homo sapiens) (UniProt Q9P1W9)", "assay": "Inhibition of human PIM2 expressed in bacterial expression system assessed as remaining enzyme activity at 10 uM by kinome scan assay"}, "[28]": {"molecular_target": "Phosphatidylinositol 5-phosphate 4-kinase type-2 gamma (Homo sapiens) (UniProt Q8TBX8)", "assay": "Inhibition of human PIP5K2C expressed in mammalian expression system assessed as remaining enzyme activity at 10 uM by kinome scan assay"}, "[29]": {"molecular_target": "Ribosomal protein S6 kinase alpha-4 (Homo sapiens) (UniProt O75676)", "assay": "Inhibition of human RPS6KA4 (Kin.Dom.2-C-terminal) expressed in mammalian expression system assessed as remaining enzyme activity at 10 uM by kinome scan assay"}, "[30]": {"molecular_target": "TGF-beta receptor type-2 (Homo sapiens) (UniProt P37173)", "sequence (P37173 whole entry)": "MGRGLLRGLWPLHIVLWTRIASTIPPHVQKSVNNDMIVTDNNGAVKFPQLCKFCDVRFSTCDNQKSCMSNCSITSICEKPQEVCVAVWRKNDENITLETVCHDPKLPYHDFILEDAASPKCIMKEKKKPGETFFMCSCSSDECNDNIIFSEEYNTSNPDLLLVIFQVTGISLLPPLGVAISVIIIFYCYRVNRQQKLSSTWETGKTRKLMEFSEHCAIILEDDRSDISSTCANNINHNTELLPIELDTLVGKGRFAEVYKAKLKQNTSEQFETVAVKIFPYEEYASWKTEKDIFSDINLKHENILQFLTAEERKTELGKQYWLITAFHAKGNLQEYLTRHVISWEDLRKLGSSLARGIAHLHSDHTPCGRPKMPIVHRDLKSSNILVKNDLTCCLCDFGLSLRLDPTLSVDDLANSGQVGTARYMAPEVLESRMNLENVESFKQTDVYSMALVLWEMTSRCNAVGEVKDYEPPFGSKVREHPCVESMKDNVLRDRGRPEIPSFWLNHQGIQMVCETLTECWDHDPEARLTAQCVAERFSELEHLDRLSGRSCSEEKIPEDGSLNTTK", "assay": "Inhibition of human TGFBR2 expressed in bacterial expression system assessed as remaining enzyme activity at 10 uM by kinome scan assay"}, "[31]": {"assay": "Toxicity in human pancreatic islets at >10 uM", "conditions": "pancreatic islet"}},
  "note": "The source made the active and inactive calls. The calls are words filed in the database; no cut-off is given here.",
  "data": [
    {"smiles": "COc1ccc2c(c1)[nH]c1c(CO)nccc12", "values": [
      {"measurement": "Activity", "setting": "Pancreatic islet [1]", "value": "Active"},
      {"measurement": "Activity", "setting": "Pancreatic islet [2]", "value": "Active"},
      {"measurement": "Activity", "setting": "Pancreatic islet [3]", "value": "Dose-dependent effect"},
      {"measurement": "Activity", "setting": "[4]", "value": "Non-Toxic"},
      {"measurement": "inhibition", "setting": "[5]", "value": "Active"}
    ]},
    {"smiles": "COc1ccc2c(c1)[nH]c1c(C)nc(CO)cc12", "values": [
      {"measurement": "Activity", "setting": "Pancreatic islet [1]", "value": "Active"},
      {"measurement": "Activity", "setting": "Pancreatic islet [2]", "value": "Active"},
      {"measurement": "Activity", "setting": "Pancreatic islet [3]", "value": "Dose-dependent effect"},
      {"measurement": "Activity", "setting": "[4]", "value": "Non-Toxic"},
      {"measurement": "inhibition", "setting": "[5]", "value": "Active"},
      {"measurement": "Activity", "setting": "[6]", "value": 0, "unit": "%"}
    ]},
    {"smiles": "COc1ccc2c(c1)[nH]c1c(C(C)=O)nccc12", "values": [
      {"measurement": "Activity", "setting": "Pancreatic islet [2]", "value": "Active"}
    ]},
    {"smiles": "COc1ccc2c(c1)[nH]c1c(Cl)nccc12", "values": [
      {"measurement": "Activity", "setting": "Pancreatic islet [1]", "value": "Active"},
      {"measurement": "Activity", "setting": "Pancreatic islet [2]", "value": "Active"}
    ]},
    {"smiles": "COc1ccc2c(c1)[nH]c1c(N3CCC3)nccc12", "values": [
      {"measurement": "Activity", "setting": "Pancreatic islet [1]", "value": "Active"}
    ]},
    {"smiles": "COc1ccc2c(c1)[nH]c1c(N3CCCC3)nccc12", "values": [
      {"measurement": "Activity", "setting": "Pancreatic islet [1]", "value": "inactive"}
    ]},
    {"smiles": "COc1ccc2c(c1)[nH]c1c(N3CCCC3Cc3ccccc3)nccc12", "note": "(stereo not given)", "values": [
      {"measurement": "Activity", "setting": "Pancreatic islet [1]", "value": "inactive"}
    ]},
    {"smiles": "COc1ccc2c(c1)[nH]c1c(N3CCCC3c3ccccc3)nccc12", "note": "(stereo not given)", "values": [
      {"measurement": "Activity", "setting": "Pancreatic islet [1]", "value": "inactive"}
    ]},
    {"smiles": "COc1ccc2c(c1)[nH]c1c(C)nccc12", "note": "[HARMINE]", "values": [
      {"measurement": "Activity", "setting": "Pancreatic islet [1]", "value": "Active"},
      {"measurement": "Activity", "setting": "[7]", "value": 83, "unit": "%"},
      {"measurement": "Activity", "setting": "[8]", "value": 21, "unit": "%"},
      {"measurement": "Activity", "setting": "[6]", "value": 55, "unit": "%"},
      {"measurement": "Activity", "setting": "[9]", "value": 100, "unit": "%"},
      {"measurement": "Activity", "setting": "[10]", "value": 29, "unit": "%"},
      {"measurement": "Activity", "setting": "[11]", "value": 15, "unit": "%"},
      {"measurement": "Activity", "setting": "[12]", "value": 19, "unit": "%"},
      {"measurement": "Activity", "setting": "[13]", "value": 11, "unit": "%"},
      {"measurement": "Activity", "setting": "[14]", "value": 23, "unit": "%"},
      {"measurement": "Activity", "setting": "[15]", "value": 78, "unit": "%"},
      {"measurement": "Activity", "setting": "[16]", "value": 72, "unit": "%"},
      {"measurement": "Activity", "setting": "[17]", "value": 69, "unit": "%"},
      {"measurement": "Activity", "setting": "[18]", "value": 73, "unit": "%"},
      {"measurement": "Activity", "setting": "[19]", "value": 6.1, "unit": "%"},
      {"measurement": "Activity", "setting": "[20]", "value": 21, "unit": "%"},
      {"measurement": "Activity", "setting": "[21]", "value": 8.6, "unit": "%"},
      {"measurement": "Activity", "setting": "[22]", "value": 9.4, "unit": "%"},
      {"measurement": "Activity", "setting": "[23]", "value": 17, "unit": "%"},
      {"measurement": "Activity", "setting": "[24]", "value": 15, "unit": "%"},
      {"measurement": "Activity", "setting": "[25]", "value": 12, "unit": "%"},
      {"measurement": "Activity", "setting": "[26]", "value": 45, "unit": "%"},
      {"measurement": "Activity", "setting": "[27]", "value": 39, "unit": "%"},
      {"measurement": "Activity", "setting": "[28]", "value": 36, "unit": "%"},
      {"measurement": "Activity", "setting": "[29]", "value": 40, "unit": "%"},
      {"measurement": "Activity", "setting": "[30]", "value": 78, "unit": "%"},
      {"measurement": "Activity", "setting": "[31]", "value": "Toxic"}
    ]}
  ]
}
